In brackets after ≈: the same amount, converted by molar mass.
Experiments:
[1] = system: MT4; assay: Compound tested for its inhibition of HIV-1 induced cytopathogenicity in MT-4 cells.; format: functional; settings: Homo sapiens, read-out: ED50 (the source's name)
In short: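 MT-4 cells infected with HIV-1 (HTLV-III_B) at MOI 0.02 and incubated 4 days with a range of compound concentrations. Viable cells were counted by MTT. ED50 is the 50% antiviral dose from inhibition of virus-induced cytopathogenicity, given as the mean of two separate experiments.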

[2] = system: MT4; assay: Cell viability at a concentration of 4(16.8) ug/mL (uM).; format: functional, Homo sapiens
[3] = system: MT4; assay: Compound was evaluated for inhibitory effect against MT-4 cells of HIV-2 at a concentration of 100(420) ug/mL (uM).; format: functional, Homo sapiens
In short: (§1)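 HIV-2 (ROD strain) infected MT-4 cells at multiplicity of infection 0.02, incubated with a range of compound concentrations for 4 days. Viable cells counted by MTT method. Per-concentration inhibition of virus-induced cytopathogenicity; values are means of two separate experiments.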

[4] = system: MT4; assay: Cell viability at a concentration of 100(420) ug/mL (uM).; format: functional, Homo sapiens
[5] = system: MT4; assay: Compound was evaluated for inhibitory effect against MT-4 cells of HIV-2 at a concentration of 0.8(3.4) ug/mL (uM).; format: functional, Homo sapiens; in short: as §1
[6] = system: MT4; assay: Compound was evaluated for inhibitory effect against MT-4 cells of HIV-1 at a concentration of 20(84) ug/mL (uM).; format: functional, Homo sapiens
In short: (§2)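 HIV-1 (HTLV-III_B) infected MT-4 cells at multiplicity of infection 0.02, incubated with a range of compound concentrations for 4 days. Viable cells counted by MTT method. Per-concentration inhibition of virus-induced cytopathogenicity; values are means of two separate experiments.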

[7] = system: MT4; assay: Cell viability at a concentration of 0.8(3.4) ug/mL (uM).; format: functional, Homo sapiens
[8] = system: MT4; assay: Compound was evaluated for inhibitory effect against MT-4 cells of HIV-1 at a concentration of 0.8(3.4) ug/mL (uM).; format: functional, Homo sapiens; in short: as §2
[9] = molecular target: Human immunodeficiency virus type 1 reverse transcriptase (Human immunodeficiency virus 1) (UniProt Q72547); assay: Inhibitory dose at a concentration of 2100 uM cell-free HIV-1 Reverse Transcriptase
In short: (§3)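 HIV-1 RT from partially purified, concentrated disrupted virions. Reaction at 37 °C for 30 min in 50 mM Tris-HCl pH 8.4, 2 mM DTT, 100 mM KCl, 10 mM MgCl2, 0.1% Triton X-100, with 1 µCi [methyl-3H]dTTP (30 Ci/mmol) and 0.01 unit poly(rA)·oligo(dT). Stopped with 5% TCA; precipitate collected on glass-fiber filters and counted by liquid scintillation. Experimental variation at most 10%.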

[10] = system: MT4; assay: Compound tested for its inhibition of HIV-2 induced cytopathogenicity in MT-4 cells.; format: functional; settings: Homo sapiens, read-out: ED50 (the source's name)
In short: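 MT-4 cells infected with HIV-2 (ROD) at MOI 0.02 and incubated 4 days with a range of compound concentrations. Viable cells were counted by MTT. ED50 is the dose giving 50% inhibition of virus-induced cytopathogenicity, given as the mean of two separate experiments.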

[11] = system: Human immunodeficiency virus 1; assay: Compound tested for % inhibition of giant cell formation at a concentration of 420 uM
[12] = system: MT4; assay: Compound was evaluated for inhibitory effect against MT-4 cells of HIV-2 at a concentration of 4(16.8) ug/mL (uM).; format: functional, Homo sapiens; in short: as §1
[13] = system: MT4; assay: Cell viability at a concentration of 20(84) ug/mL (uM).; format: functional, Homo sapiens
[14] = molecular target: Human immunodeficiency virus type 1 reverse transcriptase (Human immunodeficiency virus 1) (UniProt Q72547); assay: Compound tested for % inhibition of cell-free HIV-1 Reverse Transcriptase at a concentration of 16.8 uM; in short: as §3
[15] = system: MT4; assay: Compound was evaluated for inhibitory effect against MT-4 cells of HIV-1 at a concentration of 100(420) ug/mL (uM).; format: functional, Homo sapiens; in short: as §2
[16] = molecular target: Human immunodeficiency virus type 1 reverse transcriptase (Human immunodeficiency virus 1) (UniProt Q72547); assay: Compound tested for % inhibition of cell-free HIV-1 Reverse Transcriptase at a concentration of 84 uM.; in short: as §3
[17] = system: MT4; assay: Compound tested for its ability to reduce viability of mock-infected MT-4 cells.; format: functional; settings: Homo sapiens, read-out: CD50 (the source's name)
In short: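 Mock-infected MT-4 cells were incubated 4 days with a range of compound concentrations, and viability was read by MTT. CD50 is the 50% cytotoxic dose from reduced viability, given as the mean of two separate experiments.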

[18] = system: MT4; assay: Compound was evaluated for inhibitory effect against MT-4 cells of HIV-2 at a concentration of 20(84) ug/mL (uM).; format: functional, Homo sapiens; in short: as §1
[19] = system: MT4; assay: Compound was evaluated for inhibitory effect against MT-4 cells of HIV-1 at a concentration of 4(3.9) ug/mL (uM).; format: functional, Homo sapiens; in short: as §2
[20] = system: MT4; assay: Compound was evaluated for inhibitory effect against MT-4 cells of HIV-1 at a concentration of 0.8(0.8) ug/mL (uM).; format: functional, Homo sapiens; in short: as §2
[21] = system: MT4; assay: Compound was evaluated for inhibitory effect against MT-4 cells of HIV-1 at a concentration of 100(98) ug/mL (uM).; format: functional, Homo sapiens; in short: as §2
[22] = system: MT4; assay: Compound was evaluated for inhibitory effect against MT-4 cells of HIV-2 at a concentration of 20(19.6) ug/mL (uM).; format: functional, Homo sapiens; in short: as §1
[23] = system: MT4; assay: Cell viability at a concentration of 0.8(0.8) ug/mL (uM).; format: functional, Homo sapiens
[24] = system: MT4; assay: Cell viability at a concentration of 4(3.9) ug/mL (uM).; format: functional, Homo sapiens
[25] = system: MT4; assay: Cell viability at a concentration of 100(98) ug/mL (uM).; format: functional, Homo sapiens
[26] = system: MT4; assay: Compound was evaluated for inhibitory effect against MT-4 cells of HIV-2 at a concentration of 4(3.9) ug/mL (uM).; format: functional, Homo sapiens; in short: as §1
[27] = molecular target: Human immunodeficiency virus type 1 reverse transcriptase (Human immunodeficiency virus 1) (UniProt Q72547); assay: Compound tested for % inhibition of cell-free HIV-1 Reverse Transcriptase at a concentration of 3.9 uM
In short: (§4)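 HIV-1 RT came from disrupted, partially purified, concentrated virions. Reaction ran 30 min at 37 °C in 50 mM Tris-HCl pH 8.4 with 2 mM DTT, 100 mM KCl, 10 mM MgCl2, 0.1% Triton X-100, [methyl-3H]dTTP (1 µCi, 30 Ci/mmol), poly(rA)·oligo(dT) template and compound. It was stopped with 5% TCA, and precipitate was filter-collected and scintillation-counted. Variation was at most 10%.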

[28] = molecular target: Human immunodeficiency virus type 1 reverse transcriptase (Human immunodeficiency virus 1) (UniProt Q72547); assay: Compound tested for % inhibition of cell-free HIV-1 Reverse Transcriptase at a concentration of 19.6 uM; in short: as §4
[29] = system: MT4; assay: Cell viability at a concentration of 20(19.6) ug/mL (uM).; format: functional, Homo sapiens
[30] = system: MT4; assay: Compound was evaluated for inhibitory effect against MT-4 cells of HIV-1 at a concentration of 20(19.6) ug/mL (uM).; format: functional, Homo sapiens; in short: as §2
[31] = system: MT4; assay: Compound was evaluated for inhibitory effect against MT-4 cells of HIV-2 at a concentration of 100(98) ug/mL (uM).; format: functional, Homo sapiens; in short: as §1
[32] = molecular target: Human immunodeficiency virus type 1 reverse transcriptase (Human immunodeficiency virus 1) (UniProt Q72547); assay: Compound tested for % inhibition of cell-free HIV-1 Reverse Transcriptase at a concentration of 490 uM; in short: as §4
[33] = molecular target: Human immunodeficiency virus type 1 reverse transcriptase (Human immunodeficiency virus 1) (UniProt Q72547); assay: Inhibitory dose at a concentration 490 uM cell-free HIV-1 Reverse Transcriptase
In short: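 HIV-1 RT from disrupted, partially purified and concentrated virions. 37 °C for 30 min in 50 mM Tris-HCl pH 8.4, 2 mM DTT, 100 mM KCl, 10 mM MgCl₂, 0.1% Triton X-100, 1 µCi [methyl-³H]dTTP, 0.01 unit poly(rA)·oligo(dT). Stopped with 5% TCA; precipitate collected on glass-fiber filters and counted by scintillation. Means of two experiments; variation ≤10%.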

[34] = system: MOLT-4 (Homo sapiens); assay: Compound tested for % inhibition of giant cell formation at a concentration of 98 uM
[35] = system: MT4; assay: Compound was evaluated for inhibitory effect against MT-4 cells of HIV-2 at a concentration of 0.8(0.8) ug/mL (uM).; format: functional, Homo sapiens; in short: as §1
[36] = system: Human immunodeficiency virus 1; assay: Compound tested for % inhibition of giant cell formation at a concentration of 98 uM

Nc1cc(S(=O)(=O)O)c2ccccc2c1N
EC50 [1]: > 45 µg/mL | Cell viability [2]: 0 | Inhibition [3]: 0% | Cell viability [4]: 97 | Inhibition [5]: 1% | Inhibition [6]: 0% | Cell viability [7]: 13 | Inhibition [8]: 0% | ID50 [9]: > 500 µg/mL | EC50 [10]: > 45 µg/mL | inhibition [11]: 0% | Inhibition [12]: 3% | Cell viability [13]: 1 | inhibition [14]: 2% | Inhibition [15]: 0% | inhibition [16]: 1% | CC50 [17]: 45 µg/mL (≈ 189 µM) | Inhibition [18]: 0%

O=S(=O)([O-])c1cc(O)c2c(NS(=O)(=O)c3ccc(-c4ccc(S(=O)(=O)Nc5cc(S(=O)(=O)[O-])cc6cc(S(=O)(=O)[O-])cc(O)c56)cc4)cc3)cc(S(=O)(=O)[O-])cc2c1.[Na+].[Na+].[Na+].[Na+]
EC50 [1]: 7.8 µg/mL | Inhibition [19]: 15% | Inhibition [20]: 5% | Inhibition [21]: 100% | Inhibition [22]: 20% | Cell viability [23]: 0 | Cell viability [24]: 0 | Cell viability [25]: 0 | Inhibition [26]: 7% | inhibition [27]: 0% | inhibition [28]: 30% | Cell viability [29]: 0 | EC50 [10]: 37 µg/mL | Inhibition [30]: 100% | Inhibition [31]: 100% | inhibition [32]: 100% | CC50 [17]: > 100 µg/mL | ID50 [33]: 190 µg/mL | inhibition at 98 µM [34]: 100% | Inhibition [35]: 6% | inhibition [36]: 100%
